Sampled rows, rich in hits. Any-hit rate of the full collection: about 3.1%.
OX1R antag-1: antagonists of human orexin 1 receptor (OX1R); O43613; AID 485270; OX1R-expressing cells, FRET antagonist read-out; inhibition, % at 6.6 µM; actives 1.8% (n = 330,000); in the data active = inhibition mostly above about 38%, no sharp cut-off; inactive = mostly below about 40%
Target sequence (O43613 whole entry, looked up): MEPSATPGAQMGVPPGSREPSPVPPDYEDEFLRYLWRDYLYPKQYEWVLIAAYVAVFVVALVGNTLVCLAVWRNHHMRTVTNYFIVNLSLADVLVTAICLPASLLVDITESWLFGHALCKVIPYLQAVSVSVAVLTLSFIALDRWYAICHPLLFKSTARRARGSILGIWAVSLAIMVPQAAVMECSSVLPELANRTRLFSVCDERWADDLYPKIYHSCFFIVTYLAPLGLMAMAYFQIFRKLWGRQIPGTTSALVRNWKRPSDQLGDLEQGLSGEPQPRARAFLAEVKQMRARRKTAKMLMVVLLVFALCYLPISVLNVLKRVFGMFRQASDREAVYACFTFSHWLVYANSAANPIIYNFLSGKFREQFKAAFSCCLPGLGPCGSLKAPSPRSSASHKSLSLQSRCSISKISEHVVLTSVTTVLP
CHO parental Ca: counter-screen: ATP calcium response change in parental CHO cells; parental CHO-K1, ATP-induced calcium, Fluo-8 fluorescence; inhibition, % at 5.6 µM; actives 0.63% (n = 330,000);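 active = inhibition above that plate's mean sample inhibition plus 3 SD, cut at about 26% in these data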
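Material: parental CHO cells / Compound: single nominal dose of 5.6 µM per compound / Signal: Fluo-8 fluorescence / Replicates: singlicate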
GalR3 antag: antagonists of human GalR3. AID 651719. actives 0.44% (n = 360,000). inhibition, % at 3 µM. O60755. HEK293 GalR3-CNG cAMP membrane potential fluorescence; galR3 body fused to GalR1 C-terminus;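 active = inhibition above the screen-wide average plus 3 SD, cut at about 13% in these data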;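 also: forskolin and galanin both at EC90 stimulate the cells; cAMP rise reported by CNG channel membrane potential dye signal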
Target sequence (O60755 1-299 limits assumed): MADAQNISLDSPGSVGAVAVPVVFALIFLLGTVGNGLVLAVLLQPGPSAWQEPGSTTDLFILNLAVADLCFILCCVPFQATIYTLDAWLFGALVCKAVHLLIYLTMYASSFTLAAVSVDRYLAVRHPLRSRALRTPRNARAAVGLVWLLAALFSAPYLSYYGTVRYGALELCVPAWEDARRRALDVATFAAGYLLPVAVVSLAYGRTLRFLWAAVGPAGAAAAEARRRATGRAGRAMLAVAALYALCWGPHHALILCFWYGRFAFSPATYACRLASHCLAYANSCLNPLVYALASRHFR
OX1R antag-2: antagonists of human orexin 1 receptor | O43613 | CHO/OX1R cells, Fluo-8 calcium fluorescence, orexin A | inhibition, % at 5 µM | actives 0.43% (n = 330,000) | AID 434989;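 active = inhibition above its plate's threshold, mean inhibition of all tested compounds on the plate plus 3 SD, cut at about 37% in these data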
GPR7 antag: blocks human GPR7 receptor signaling. GPR7-expressing cells, fluorescence antagonist assay. P48145. actives 1.1% (n = 290,000). inhibition, % at 4.4 µM; in the data active = inhibition above about 16%, passing the limit was not always enough;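 also: cells stimulated with the agonist NPW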
Each line names hits and unclear results; the compound was inactive in the other large screens.

O=C(COC(=O)c1ccc([N+](=O)[O-])s1)Nc1ccc(Cl)cn1	none
COc1ncnc2c1ncn2CCCNCc1ccccn1	none (no result: OX1R antag-1, CHO parental Ca, OX1R antag-2, GPR7 antag)
Cc1cc(/C=N/Nc2ncnc(N)c2[N+](=O)[O-])c(C)n1-c1ccccc1	OX1R antag-1 51.2
CC(C)c1ccc(C(C)NC(=S)NC2CCCCC2)cc1 (centres undefined)	none (no result: OX1R antag-1, CHO parental Ca, OX1R antag-2)
Cc1cc(C(=O)CSc2nc3ccccc3c(=O)[nH]2)c(C)n1CC1CCCO1 (centres undefined)	CHO parental Ca 60.0
CN(C)c1ccc(/C=C(\C#N)c2ccccc2)cc1	none (no result: OX1R antag-1, CHO parental Ca, GalR3 antag, OX1R antag-2)
C[C@H]1CN([C@@H](C)CO)C(=O)c2cc(Br)cnc2O[C@H]1CN(C)C(=O)c1ccc2c(c1)OCO2	none (no result: OX1R antag-1, CHO parental Ca, OX1R antag-2, GPR7 antag)
COCc1[nH]nc2c1C(c1ccc(C)cc1)NC2=O (centres undefined)	none (no result: OX1R antag-1, CHO parental Ca, OX1R antag-2, GPR7 antag)
COc1ccc2[nH]c3c(N4CC(C)OC(C)C4)ncnc3c2c1 (centres undefined)	none
O=C1c2cc(S(=O)(=O)NCCCO)ccc2-c2ccc(S(=O)(=O)NCCCO)cc21	OX1R antag-1 53.6
COC(=O)c1ccc2nc(-c3ccc(C)cc3)c(Cc3ccccc3)n2c1	none (no result: OX1R antag-1, CHO parental Ca, OX1R antag-2, GPR7 antag)
O=C(Nc1ccc2[nH]c(=O)[nH]c2c1)c1ccc([N+](=O)[O-])o1	OX1R antag-1 43.0 (no result: GPR7 antag)
Cc1ccc(-n2nc(C(=O)O)c(C)c(C#N)c2=O)cc1Cl	OX1R antag-1 50.8
C[C@H](CO)N1C[C@H](C)[C@@H](CN(C)C(=O)c2ccncc2)OCc2cn(nn2)CCCC1=O	none (no result: OX1R antag-1, CHO parental Ca, OX1R antag-2, GPR7 antag)
O=C(NCC(c1cccs1)N1CCOCC1)c1cc2ccccc2oc1=O (centres undefined)	OX1R antag-1 26 (no result: GPR7 antag)
O=C(NCCNc1ccc([N+](=O)[O-])cc1C(F)(F)F)c1ccccc1F	CHO parental Ca 42
Cc1cc(C)nc(NC(=O)/C=C/c2ccccc2Cl)c1	none
O=C(c1ccc([N+](=O)[O-])cc1)N1CCN(C(=O)c2cccs2)CC1	OX1R antag-1 50
O=C(CN(c1ccc(Cl)c(Cl)c1)S(=O)(=O)c1ccccc1)N1CCc2ccccc2C1	OX1R antag-1 73.7
COC(=O)c1sc(NC(=O)OCc2ccccc2)nc1CCNC(=O)OC(C)(C)C	none (no result: OX1R antag-1, CHO parental Ca, OX1R antag-2, GPR7 antag)
Cc1ccccc1C(=O)N[C@H](C(=O)N1CCC[C@H]1C(=O)NCc1ccccc1)c1ccccc1	none (no result: OX1R antag-1, CHO parental Ca, OX1R antag-2, GPR7 antag)
COC(=O)C1=C(C)NC(=O)NC1c1ccc([N+](=O)[O-])o1 (centres undefined)	OX1R antag-1 76.6
COc1ccc(N2CCc3c(C)nc4c(OC)cccc4c32)cc1	OX1R antag-1 70.4
CCCCCc1ccc(OCCCC[n+]2ccccc2)c(CCCCC)c1	none (no result: GalR3 antag)
COC(=O)c1c(C)[nH]c(C(=O)C(C)OC(=O)C2CC(=O)N(c3ccc(C)cc3)C2)c1C (centres undefined)	CHO parental Ca 46, OX1R antag-2 66 (no result: GPR7 antag)
CC(C)COC(=O)c1cccc2c1-c1ccccc1/C2=N\O	CHO parental Ca 41.2
Cn1cc([N+](=O)[O-])c(C(=O)Nc2ccc(C(=O)N3CCCCC3)cc2)n1	OX1R antag-1 73.3
COc1ccccc1-c1cnc(C(O)c2ccc(CN3CCCCC3)cc2)[nH]1 (centres undefined)	none (no result: OX1R antag-1, CHO parental Ca, OX1R antag-2, GPR7 antag)
Cc1ccccc1C(=O)Nc1c(C(=O)N(CCN(C)C)Cc2ccco2)oc2ccccc12	none
O=C(N/N=C/c1ccc([N+](=O)[O-])o1)c1ccc(NS(=O)(=O)c2cccs2)cc1	OX1R antag-1 45
Oc1cc(NCc2ccc(F)cc2)cc2cccnc12	none (no result: GPR7 antag)
CCOC(=O)C1CCCN(C(=O)c2cc(=O)c3ccccc3o2)C1 (centres undefined)	none
C=CCNC(=O)O/N=C/c1csc([N+](=O)[O-])c1	OX1R antag-1 41.9
Cc1cccc(Nc2ccc3nonc3c2[N+](=O)[O-])c1C	none
CCc1ccc(-c2nc(CSCC(=O)N3CCN(c4ncccn4)CC3)c(C)o2)cc1	OX1R antag-1 41.6
O=C(O)c1ccccc1Nc1ccc([N+](=O)[O-])c2nonc12	OX1R antag-1 34 (no result: GalR3 antag)
COc1ccccc1CCn1cnc(-c2ccc(OC)c(OC)c2)c1CC(C)C	none (no result: OX1R antag-1, CHO parental Ca, OX1R antag-2, GPR7 antag)
c1ccc2c(c1)CCN(c1ncnc3c1[nH]c1ccccc13)C2	OX1R antag-1 80.5, CHO parental Ca 66.3, OX1R antag-2 80.4 (no result: GPR7 antag)
O=C(Cn1cnc2c(nnn2Cc2ccc(F)cc2)c1=O)OCc1ccccc1	none
O=[N+]([O-])c1ccc(C[n+]2cccc3ccccc32)cc1	none
O=C(N[C@H](Cc1ccccc1)C(=O)N1CCCN(Cc2ccccc2F)CC1)[C@H]1O[C@@H](n2ccc(=O)[nH]c2=O)[C@H](O)[C@@H]1O	none (no result: OX1R antag-1, CHO parental Ca, OX1R antag-2, GPR7 antag)
COCCN1Cc2cc(C(=O)OC)c3c(c2C1=O)c1cc(OC)ccc1n3S(C)(=O)=O	none (no result: OX1R antag-1, CHO parental Ca, OX1R antag-2, GPR7 antag)
COc1cc(C[C@@H](C)[C@@H](C)Cc2ccc(O)c(OC)c2)ccc1O	none (no result: GPR7 antag)
Cn1cc([N+](=O)[O-])c(C(=O)Nc2nc(-c3ccc(Cl)cc3)cs2)n1	CHO parental Ca 56.3, OX1R antag-2 40.5
CN(C)c1cccc(/C=C(\C#N)c2ccccc2)c1	CHO parental Ca 38
CCc1ccc([C@@H]2CC=C(C(=O)O)[C@H](c3ccccc3F)N2S(=O)(=O)c2ccc(C)cc2)cc1	OX1R antag-1 59.5 (no result: GPR7 antag)
COc1ccc(C(=O)C(=O)N2CCC(Cc3ccccc3)CC2)cc1OC	none (no result: OX1R antag-1, CHO parental Ca, OX1R antag-2, GPR7 antag)
CCc1nc2c(OCC3COc4ccccc4O3)cccn2c1N(C)C(=O)c1ccccc1F (centres undefined)	none (no result: OX1R antag-1, CHO parental Ca, OX1R antag-2, GPR7 antag)
O=C(Nc1ccccc1F)C1CCCN1S(=O)(=O)c1cccc2nsnc12 (centres undefined)	OX1R antag-1 68.2
CC(C)(C)n1ncc2c(=O)n(Cc3cccc(Cn4cnc5c(cnn5C(C)(C)C)c4=O)c3F)cnc21	CHO parental Ca 61.9, OX1R antag-2 63.9 (no result: GPR7 antag)
Nc1cc(C(=O)O)c(Oc2ccc(Cl)cc2Cl)cc1C(=O)O	OX1R antag-1 61
NC(=O)c1ncn([C@@H]2O[C@H](C(=O)N[C@H](Cc3ccccc3)C(=O)N3CCN(CC(=O)Nc4ccccn4)CC3)[C@@H](O)[C@H]2O)n1	none (no result: OX1R antag-1, CHO parental Ca, OX1R antag-2, GPR7 antag)
CCOc1ccc(-c2cc(C(=O)NC3CCCCC3)[nH]n2)c(C)c1	none (no result: OX1R antag-1, CHO parental Ca, OX1R antag-2, GPR7 antag)
Cc1ccc(C)c(N2CCN(C(=O)c3ccc(CSc4nc5ccncc5[nH]4)cc3)CC2)c1	CHO parental Ca 44, OX1R antag-2 53
Cc1cc(C)cc(Nc2ccc3nonc3c2[N+](=O)[O-])c1	none (no result: GPR7 antag)
CCCCN1CC(N2CCCC2)CS1(=O)=O (centres undefined)	none (no result: OX1R antag-1, CHO parental Ca, OX1R antag-2, GPR7 antag)
O=C(COC(=O)c1ccc([N+](=O)[O-])s1)Nc1cccc(S(=O)(=O)NC2=NCCCCC2)c1	none
CN1CCN(S(=O)(=O)c2ccc([N+](=O)[O-])cc2)CC1	OX1R antag-1 30.9
COc1cccc(Cn2c(N)c(C#N)c3nc4ccccc4nc32)c1OC	OX1R antag-1 46.3
CCOC(=O)C1=C(COC(=O)c2ccc([N+](=O)[O-])o2)NC(=O)NC1C (centres undefined)	OX1R antag-1 29.9 (no result: GPR7 antag)
CN(C)CCN(C(=O)c1ccc2c(c1)OCCO2)c1nc2ccc(Cl)cc2s1	none
CN(C)c1ccc(P(=O)(COc2ccc([N+](=O)[O-])cc2)c2ccc(N(C)C)cc2)cc1	GPR7 antag 20.4
CCCCn1nnnc1C1(C)CCC(=O)N1Cc1ccc(C)cc1 (centres undefined)	none (no result: OX1R antag-1, CHO parental Ca, OX1R antag-2, GPR7 antag)
Cc1ccc2c(c1)CCCN2S(=O)(=O)c1cccc(C(=O)Nc2ccccc2C(=O)O)c1	OX1R antag-1 58
CCOC(=O)C1=C(C(=O)OCC)C2N(Cc3ccc(C#N)cc3)c3ccccc3[C@@]23C[C@@H](C(=O)OC)N(S(=O)(=O)c2cccs2)C3=N1 (some centres undefined)	none (no result: OX1R antag-1, CHO parental Ca, OX1R antag-2, GPR7 antag)
